Data set [1] addresses T1, Prostaglandin E2 receptor EP1 subtype (Homo sapiens, UniProt P34995).
T1 sequence (P34995 whole entry): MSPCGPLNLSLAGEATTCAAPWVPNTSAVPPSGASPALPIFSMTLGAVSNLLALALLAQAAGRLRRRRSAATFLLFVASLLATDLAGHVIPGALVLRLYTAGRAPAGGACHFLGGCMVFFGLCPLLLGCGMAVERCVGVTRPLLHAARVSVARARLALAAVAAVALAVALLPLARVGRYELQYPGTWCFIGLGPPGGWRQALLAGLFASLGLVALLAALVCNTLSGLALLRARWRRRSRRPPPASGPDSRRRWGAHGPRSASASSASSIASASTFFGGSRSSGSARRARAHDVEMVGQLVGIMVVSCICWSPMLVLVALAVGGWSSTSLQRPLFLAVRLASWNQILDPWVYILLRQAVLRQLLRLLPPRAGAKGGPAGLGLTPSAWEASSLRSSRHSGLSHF
As to the kind of experiment: Displacement of [3H]PGE2 from human EP1 receptor expressed in CHOK1 cells. Type of data set: cell-based, CHO-K1. The method in brief:
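Membranes from CHO-K1 cells stably transfected with human EP1 cDNA were incubated with competing compound and [3H]-PGE2 (3 nM final) for 30 min at 30 °C. Bound radioactivity was counted by liquid scintillation. Values are means of at least three experiments.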

Data set [2] deals with T1, Prostaglandin E2 receptor EP1 subtype. As to the kind of experiment: Antagonist activity against human EP1 receptor expressed in CHOK1 cells assessed as inhibition of PGE2-induced intracellular calcium mobilization by FLIPR assay. Type of data set: functional, cell-based, CHO-K1. On the technique in general: Calcium flux is commonly read through the fluorescence of an indicator in the cells.

Data set [3] has as its system Liver. As to the kind of experiment: Metabolic stability assessed as intrinsic clearance in rat liver microsome. To be noted: microsomes. Type of data set: ADME. The essentials: (§1)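 Intrinsic clearance was measured in liver microsomes and expressed as mL/min/g liver. Values come from a single experiment.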
The test system of data set [4] is Liver. As to the kind of experiment: Metabolic stability assessed as intrinsic clearance in human liver microsome. Type of data set: ADME. To be noted: microsomes. The method in brief: as §1
The subject of data set [5] is Rattus norvegicus. As to the kind of experiment: Inhibition of complete Freund's adjuvant-induced hypersensitivity in orally dosed rat. The format is functional. To be noted: po. The essentials: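 Rats with CFA-induced inflammatory hypersensitivity were dosed orally, seven per dose group, with celecoxib 10 mg/kg po as comparator. Readout was taken 1 h after dosing. ED50 was calculated from the dose-response, and significance was reported at p < 0.05, 0.01 and 0.001.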

The test system of data set [6] is Rattus norvegicus. As to the kind of experiment: Drug level in complete Freund's adjuvant-induced hypersensitivity rat blood at 1 mg/kg, po. The format is ADME, organism-based. Set-up: dose 1 mg/kg, route oral. To be noted: in vivo, read-out: Drug uptake. The essentials: (§2)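 Blood was sampled from the rats in the CFA hypersensitivity efficacy study, seven per dose group, and analysed by bioanalysis. Rats were dosed orally at 1, 3 and 10 mg/kg.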

Data set [7] relates to Rattus norvegicus. As to the kind of experiment: Drug level in complete Freund's adjuvant-induced hypersensitivity rat blood at 3 mg/kg, po. The format is ADME, organism-based. Set-up: dose 3 mg/kg, route oral. To be noted: in vivo, read-out: Drug uptake. The method in brief: as §2
Data set [8] has as its system Rattus norvegicus. As to the kind of experiment: Drug level in complete Freund's adjuvant-induced hypersensitivity rat blood at 10 mg/kg, po. To be noted: in vivo, read-out: Drug uptake. Set-up: dose 10 mg/kg, route oral. The format is ADME, organism-based. The method in brief: as §2
Data set [9] in a line: Ratio of drug level in brain to blood in complete Freund's adjuvant-induced hypersensitivity rat. Type of data set: ADME, tissue-based.
The target of data set [10] is T2, Prostaglandin E2 receptor EP3 subtype (Homo sapiens, UniProt P43115).
T2 sequence (P43115 whole entry): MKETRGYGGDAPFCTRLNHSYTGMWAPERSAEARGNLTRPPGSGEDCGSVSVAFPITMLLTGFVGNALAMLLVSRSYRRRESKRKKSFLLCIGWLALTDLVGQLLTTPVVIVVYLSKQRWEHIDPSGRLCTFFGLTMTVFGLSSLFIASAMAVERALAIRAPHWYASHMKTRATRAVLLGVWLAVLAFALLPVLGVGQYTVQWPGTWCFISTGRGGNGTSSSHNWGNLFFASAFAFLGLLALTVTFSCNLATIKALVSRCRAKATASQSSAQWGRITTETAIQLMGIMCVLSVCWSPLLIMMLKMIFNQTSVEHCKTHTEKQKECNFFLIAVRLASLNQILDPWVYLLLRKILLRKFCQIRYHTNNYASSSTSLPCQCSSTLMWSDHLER
As to the kind of experiment: Antagonist activity against EP3 receptor by FLIPR assay. The format is functional.

Another data set addresses T3, Thromboxane A2 receptor (Homo sapiens, UniProt P21731).
T3 sequence (P21731 whole entry): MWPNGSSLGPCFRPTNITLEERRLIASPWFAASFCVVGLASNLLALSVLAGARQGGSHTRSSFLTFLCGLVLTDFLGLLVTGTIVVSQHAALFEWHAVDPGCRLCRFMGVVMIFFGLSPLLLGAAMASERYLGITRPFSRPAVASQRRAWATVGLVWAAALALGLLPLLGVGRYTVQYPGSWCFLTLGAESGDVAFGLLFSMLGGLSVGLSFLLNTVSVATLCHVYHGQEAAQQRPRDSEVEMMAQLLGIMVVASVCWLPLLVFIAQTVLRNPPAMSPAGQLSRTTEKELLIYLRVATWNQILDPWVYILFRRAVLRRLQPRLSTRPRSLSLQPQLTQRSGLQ
As to the kind of experiment: Antagonist activity against TP receptor by FLIPR assay. Type of data set: functional.

Bounds are passed on as bounds.

In general, IC50 refers to the concentration that gives 50% inhibition. Broadly, the Ki is a dissociation constant, usually derived from enzyme kinetics or from competition with a known ligand. As usually defined, the ED50 is the dose that gives a 50% effect, or the effect in half of the subjects. Usually Kp stands for the ratio of the level in a tissue or fluid to that in plasma or blood.

For `CC(C)Cc1cn(-c2cccc(C(=O)[O-])n2)c2cc(Cl)ccc12.[Na+]`, the IC50 in [1] (read-out: Log IC50 (converted)) is 63.1 nM. For the same molecule, the Ki is 20 nM in data set [2] (read-out: Log Ki (converted)) and 794 nM in [10]. Moreover, the CL in the data set on Liver [3] is 4.3 mL/min/g; with Liver [4], 3.6 mL/min/g. The ED50 in the data set with Rattus norvegicus [5] was 2.17 mg/kg. Moreover, the concentration in the data set with Rattus norvegicus [6] worked out at 440 nM; with Rattus norvegicus [7] it was 1230 nM; with Rattus norvegicus [8], 6040 nM. The Kp in data set [9] was 0.05.

In the case of `CC(C)(C)Cc1cn(-c2nc(C(=O)[O-])cs2)c2cc(Cl)ccc12.[Na+]`, the IC50 in [1] (read-out: Log IC50 (converted)) was 31.6 nM. The CL with Liver [3] was found to be 1.9 mL/min/g; with Liver [4] it was 2.7 mL/min/g.

Consider `CN(C)C(=O)c1cn(-c2nc(C(=O)O)cs2)c2cc(Cl)ccc12`, for which the IC50 in [1] (read-out: Log IC50 (converted)) was 1000 nM.

In the case of `CC(C)Cc1cn(CC(=O)O)c2cc(Cl)ccc12`, the concentration for half-maximal inhibition (IC50) in data set [1] (read-out: Log IC50 (converted)) is above 1000 nM.

Turning to `CC(C)(C)CCc1cn(-c2nc(C(=O)[O-])cs2)c2cc(Cl)ccc12.[Na+]`, the 50% inhibitory concentration (IC50) in data set [1] (read-out: Log IC50 (converted)) was 6.31 nM. In addition, the Ki in data set [2] (read-out: Log Ki (converted)) is 3.98 nM; in data set [10] it was 398 nM; on Thromboxane A2 receptor, 79.4 nM. Moreover, the CL in the data set on Liver [3] stood at 1.3 mL/min/g; in the data set with Liver [4], 2.1 mL/min/g.

Regarding `CCCc1cn(-c2nc(C(=O)[O-])cs2)c2cc(Cl)ccc12.[Na+]`, the IC50 in [1] (read-out: Log IC50 (converted)) was 31.6 nM. The CL in the data set with Liver [3] worked out at 11 mL/min/g; in the data set with Liver [4], 1.3 mL/min/g.

On to `CN(C)CCc1cn(-c2nc(C(=O)O)cs2)c2cc(Cl)ccc12`, for which the half-inhibitory concentration (IC50) in [1] (read-out: Log IC50 (converted)) is above 1000 nM.

As for `CC(C)Cc1cn(-c2cccc(C(=O)O)c2)c2cc(Cl)ccc12`, in data set [1] (read-out: Log IC50 (converted)), the IC50 was 631 nM.

Turning to `CC(C)Cc1cn(-c2ccccc2C(=O)O)c2cc(Cl)ccc12`, the IC50 in data set [1] (read-out: Log IC50 (converted)) was above 1000 nM.

Take `CC(C)Cc1cn(-c2nc(C(=O)O)cs2)c2ccc(Cl)cc12`: in data set [1] (read-out: Log IC50 (converted)), the concentration for half-maximal inhibition (IC50) was 39.8 nM.

Turning to `O=C(O)c1csc(-n2cc(CC(F)(F)F)c3ccc(Cl)cc32)n1`, in data set [1] (read-out: Log IC50 (converted)), the IC50 was 251 nM.

On to `CC(C)Cc1cn(-c2nc(C(=O)O)cs2)c2cc(Br)ccc12`, for which, in data set [1] (read-out: Log IC50 (converted)), the IC50 is 3.98 nM. The values for the Ki (in [2] (read-out: Log Ki (converted)); in data set [10]; at Thromboxane A2 receptor) were 0.2 nM, 398 nM and 50.1 nM, respectively.

With `CC(C)Cc1cn(-c2nc(C(=O)O)cs2)c2cc(F)ccc12`, the IC50 in data set [1] (read-out: Log IC50 (converted)) was 39.8 nM.

Take `CN(C)Cc1cn(-c2nc(C(=O)O)cs2)c2cc(Cl)ccc12`: the IC50 in data set [1] (read-out: Log IC50 (converted)) was above 1000 nM.

On to `CC(C)Cc1cn(-c2nc(CC(=O)O)cs2)c2cc(Cl)ccc12`, for which the half-inhibitory concentration (IC50) in data set [1] (read-out: Log IC50 (converted)) was 158 nM.

Turning to `CC(C)Cc1cn(-c2nc(C(=O)[O-])cs2)c2cc(Cl)ccc12.[Na+]`, the 50% inhibitory concentration (IC50) in data set [1] (read-out: IC50) came to 6.3 nM. The Ki in data set [2] (read-out: Ki) was 0.5 nM; in [10] it was 316 nM; at Thromboxane A2 receptor it was 31.6 nM. Also, the values for the CL with Liver [3] and in the data set on Liver [4] were 12 mL/min/g and 2.2 mL/min/g, respectively.

On to `O=C(O)c1csc(-n2ccc3ccc(Cl)cc32)n1`, for which the IC50 in data set [1] (read-out: Log IC50 (converted)) was above 1000 nM.

Take `CC(C)Cc1cn(-c2ncc(C(=O)O)s2)c2cc(Cl)ccc12`: the IC50 in [1] (read-out: Log IC50 (converted)) is 100 nM.

Consider `CC(C)Cc1cn(-c2nc(C(=O)O)cs2)c2ccccc12`, for which the IC50 in data set [1] (read-out: Log IC50 (converted)) was 158 nM. Further, the inhibitory constant (Ki) in [2] (read-out: Log Ki (converted)) was 12.6 nM.

On to `CC(C)Cc1cn(-c2nc(C(=O)O)co2)c2cc(Cl)ccc12`, for which the IC50 in data set [1] (read-out: Log IC50 (converted)) was 7.94 nM. Further, the inhibition constant Ki in data set [2] (read-out: Log Ki (converted)) is 1 nM.

As for `CC(C)Cc1cn(-c2nc(C(=O)O)cs2)c2cc(C(F)(F)F)ccc12`, the IC50 in [1] (read-out: Log IC50 (converted)) is 12.6 nM. Besides, the Ki in [2] (read-out: Log Ki (converted)) was 0.0631 nM; in [10] it was 501 nM.

On to `CC(C)Cc1cn(-c2ccc(C(=O)O)s2)c2cc(Cl)ccc12`, for which, in data set [1] (read-out: Log IC50 (converted)), the IC50 is 50.1 nM.

Turning to `Cc1ccc2c(CC(C)C)cn(-c3nc(C(=O)O)cs3)c2c1`, the IC50 in data set [1] (read-out: Log IC50 (converted)) is 10 nM.

Consider `Cc1c(CC(C)C)c2ccc(Cl)cc2n1-c1nc(C(=O)O)cs1`, for which, in data set [1] (read-out: Log IC50 (converted)), the IC50 is 39.8 nM.

For `CC(C)Cc1cn(-c2ccc(C(=O)[O-])o2)c2cc(Cl)ccc12.[Na+]`, the IC50 in [1] (read-out: Log IC50 (converted)) was 25.1 nM. In addition, the Ki in data set [2] (read-out: Log Ki (converted)) is 1.26 nM; in data set [10], 501 nM; on Thromboxane A2 receptor it was 398 nM. For the same molecule, the values for the CL in the data set with Liver [3] and in the data set on Liver [4] were 35 mL/min/g and 5.4 mL/min/g, respectively.

`CC(C)c1cn(-c2nc(C(=O)O)cs2)c2cc(Cl)ccc12`: the IC50 in data set [1] (read-out: Log IC50 (converted)) is 39.8 nM.

For the molecule `CC(C)Cc1cn(Cc2nc(C(=O)O)cs2)c2cc(Cl)ccc12`, the IC50 in data set [1] (read-out: Log IC50 (converted)) is 6.31 nM.

For the molecule `CCc1cn(-c2nc(C(=O)O)cs2)c2cc(Cl)ccc12`, in data set [1] (read-out: Log IC50 (converted)), the IC50 is 126 nM.

Turning to `CC(C)C(=O)c1cn(-c2nc(C(=O)O)cs2)c2cc(Cl)ccc12`, the IC50 in [1] (read-out: Log IC50 (converted)) was 100 nM.

Consider `O=C(O)c1csc(-n2cc(Cc3ccccc3)c3ccc(Cl)cc32)n1`, for which the IC50 in [1] (read-out: Log IC50 (converted)) is 158 nM. Besides, the Ki in data set [2] (read-out: Log Ki (converted)) was 63.1 nM.
